Assay outcomes from PubChem.
Compounds with a hit are over-represented: about 2% of the library has one in this group of screens.
PAD4 FP inh: inhibitors of human PAD4 | Q9UM07 | recombinant PAD4, RCA probe fluorescence polarization | inhibition, % at 6.36 µM | hit rate 0.41% among 330,000 | AID 485272;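 active = percent inhibition above a cutoff equal to the mean of all tested compounds plus 3 SD, cut at about 15% in these data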;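 also: 0% = PAD4 with RCA probe and DMSO and 100% = probe without PAD4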
PP5 primary: blocks human protein phosphatase 5 activity; P53041; purified PP5c, OMFP substrate fluorescence; inhibition, % at 6.7 µM; hit rate 0.18% among 320,000;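 active = inhibition above the campaign's mean inhibition across all tested compounds plus 3 SD, cut at about 9.5% in these data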;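 also: 0% = DMSO only and 100% = 100 µM cantharidin control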
UCH37 DUB inh: human UCH37 deubiquitinating enzyme inhibition | purified proteasome/UCH37, Ub-AMC cleavage fluorescence | Q9Y5K5 | inhibition, % (no concentration beside the values) | hit rate 0.33% among 330,000;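 active = mean inhibition over replicate wells above about 20%, limit read from the data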;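 also: 0% = compound-free wells with enzyme and 100% = wells lacking proteasome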
Target sequence (Q9Y5K5 whole entry, looked up): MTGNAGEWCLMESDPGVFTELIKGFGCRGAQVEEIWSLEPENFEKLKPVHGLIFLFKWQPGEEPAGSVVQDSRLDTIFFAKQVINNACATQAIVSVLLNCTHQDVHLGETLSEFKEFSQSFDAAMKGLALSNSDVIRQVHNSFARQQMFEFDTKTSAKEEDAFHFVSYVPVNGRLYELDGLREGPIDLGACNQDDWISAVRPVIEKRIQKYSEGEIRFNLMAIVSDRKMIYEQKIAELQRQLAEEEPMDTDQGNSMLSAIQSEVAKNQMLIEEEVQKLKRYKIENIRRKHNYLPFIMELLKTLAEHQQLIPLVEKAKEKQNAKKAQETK
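System: Proteasome-associated human UCH37 deubiquitinase; Input: 0.15 nM proteasome in added enzyme buffer; Also added: Ub-AMC substrate from 1 µM stock; Incubation: 30 min compound-proteasome preincubation then 25 min substrate reaction, room temperature; Detection: fluorescence, ex 355 nm, em 460 nm; Read-out: % inhibition of Ub-AMC cleavage fluorescence; Benchmarks: no-proteasome and no-compound wells.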
GSTO1 counter: blocks human GSTO1 in RBBP9 counter-screen. P78417. recombinant GSTO1, activity-based probe fluorescence polarization. inhibition, % at 5.96 µM. hit rate 1.1% among 300,000;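 active = inhibition above the campaign mean inhibition plus 3 SD, cut at about 35% in these data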;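 also: 0% = GSTO1-1 with DMSO and 100% = wells lacking GSTO1-1 enzyme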
Target sequence (P78417 whole entry, looked up): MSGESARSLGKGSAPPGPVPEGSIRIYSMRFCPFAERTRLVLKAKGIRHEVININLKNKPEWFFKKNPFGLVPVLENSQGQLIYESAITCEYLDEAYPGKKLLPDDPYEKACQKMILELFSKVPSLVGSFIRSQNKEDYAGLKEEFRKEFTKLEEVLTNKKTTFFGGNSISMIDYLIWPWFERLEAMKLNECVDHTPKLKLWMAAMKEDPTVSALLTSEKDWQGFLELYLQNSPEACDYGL
Apaf-1 inh: inhibitors of human Apaf-1 apoptosome; AID 489030; hit rate 0.71% among 330,000; reconstituted apoptosome caspase-3 activity, DEVD-Rh110 fluorescence; inhibition, % at 20 µM; O14727; active = inhibition of at least 40% at 20 µM;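 also: plate controls were DMSO wells for no effect and DEVD-CHO caspase inhibitor wells for full effect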
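Material: cell-free apoptosome with Apaf-1, procaspase-3 and caspase-9; Buffer or medium: Hepes pH 7.5 with detergent and BSA; Reagent: cytochrome c trigger plus (Z-DEVD)2-Rh110 caspase-3 substrate; Times: compound with Apaf-1, dATP, procaspase-3 30 min, then 50 min reaction, room temperature; Technique: Rh110 fluorescence intensity.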
CTSL1 counter: counter-screen for PFM18AAP inhibitors: inhibitors of F. hepatica cathepsin L1. inhibition, % at 5.96 µM. AID 1906. hit rate 0.49% among 300,000. recombinant F. hepatica cathepsin L1, Z-Leu-Arg-MCA fluorescence;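 active = inhibition above the mean of all tested compounds plus 3 SD, set per screening campaign, cut at about 17% in these data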;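 also: 0% = plate median of test compound wells and 100% = 1 µM Z-Phe-Ala-diazomethylketone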
* = called active by the depositor; i = inactive; / = no result shown.

SMILES	PAD4 FP inh	PP5 primary	UCH37 DUB inh	GSTO1 counter	Apaf-1 inh	CTSL1 counter
COc1cc(C=NNC(=O)c2nnn(-c3nonc3N)c2C(C)C)ccc1O	/	/	3.6	/	/	/
CN(C)CCCNC(=O)CCc1nc2ccccc2c(=O)[nH]1	-1.2	0.3	20.5*	8.9	4.1	3.0
Cc1cccc(NS(=O)(=O)c2ccc(-c3ccc(=O)[nH]n3)o2)c1	-0.5	-0.9	2.2	6.2	1.8	0.5
CC(O)[C@H](NC(=O)C1(c2ccccc2)CCN(C(=O)OC(C)(C)C)CC1)C(=O)O (some centres not stated)	-2.4	3.5	-0.9	-5.0	4.0	29.5*
CCCN(CCC)c1nc(C#N)nc(N(CCC)CCC)n1	-1.0	0.1	0.6	7.2	9.0	17.7*
Cc1c(N=C2SCC(=O)N2N=Cc2ccccc2Cl)c(=O)n(-c2ccccc2)n1C	/	/	3.6	/	/	/
COC(=O)CSc1nnc(-c2sc3ccccc3c2Cl)o1	-3.4	2.0	-2.9	1.3	2.8	2.1
CCCC[C@H](CC(=O)c1ccccc1)[C@@H](OC(C)=O)C(=O)Oc1c(C(C)C)cccc1C(C)C	-1.1	-0.7	25.0*	/	7.1	/
CCNc1nc(NC(C)C)nc(N(C#N)CC(=O)OC)n1	-4.8	0.0	1.6	9.0	4.5	71.4*
NC(=S)NN=Cc1c(O)ccc2ccccc12	/	/	3.3	/	/	/
COCCNC(=O)/C(C#N)=C/C=C/c1ccccc1[N+](=O)[O-]	-0.8	-0.3	-79.3	43.8*	6.3	2.6
CN(C)C=NC(=O)c1cc(C(=O)c2ccc(Cl)cc2)c[nH]1	-6.1	0.4	5.1	-2.2	7.1	17.6*
CC(C)(C)c1ccc(CN2N=Nc3ccccc3S2(=O)=O)cc1	-0.5	2.5	5.7	-0.1	18.1	12.5
CN1/C(=C\C=NNC(=O)c2ccc(O)cc2)C(C)(C)c2ccccc21	/	/	-0.1	/	/	/
COc1cc(/C=C(/C#N)c2nc3ccccc3[nH]2)ccc1OCc1ccc(C(=O)O)o1	-7.8	5.5	/	-18.5	5.8	19.6*
NC(=O)c1cc2cc(Br)ccc2oc1=NNC(=O)c1cccc(F)c1	/	/	1.9	/	/	/
O=C(N/N=C/C=C/c1ccccc1)c1cccnc1	9.1	0.6	/	2.6	1.6	10.1
COc1ccc(OCc2nc3ccccc3[nH]2)cc1	2.2	-2.9	-2.1	1.4	-9.0	1.2
COc1cccc(C=NNC(=O)Cn2ccnc2C)c1	/	/	5.9	/	/	/
O=C(COC(=O)c1ccc[nH]c1=O)NCCc1ccc(Cl)cc1Cl	-3.2	2.9	-0.7	-0.7	-17.2	18.4*
CC(=NNC(=O)C1(C)CC1(Br)Br)c1cccc(NC(=O)C(C)(C)C)c1 (configuration not stated)	/	/	2.0	/	/	/
CN(C)c1nc(C#N)nc(N(C)C)n1	6.2	0.5	5.6	-2.9	-2.3	26.1*
Clc1ccc(Cl)c(OCc2cc(-c3ccccc3Cl)on2)c1	2.0	-6.7	3.4	18.6	15.6	18.8*
CCS(=O)(=O)N1CCCC(C(=O)NCC2CCCO2)C1 (configuration not stated)	4.1	3.9	31.4*	-4.5	-7.5	-0.9
Cn1cccc1C=Nn1c(-c2ccc(Cl)cc2)n[nH]c1=S	/	/	0.9	/	/	/
SMILES	PAD4 FP inh	PP5 primary	UCH37 DUB inh	GSTO1 counter	Apaf-1 inh	CTSL1 counter
O=C(NCc1ccc2c(c1)OCO2)c1ccc(COc2cccc(Cl)c2)o1	4.6	4.4	4.5	-8.6	25.7	21.6*
Cc1nonc1OCCNc1ccc([N+](=O)[O-])cc1[N+](=O)[O-]	1.8	-3.6	11.5	-3.0	/	0.8
CN1CCN(c2ccccc2NC(=O)c2ccc(-c3ccc(Cl)c(Cl)c3)o2)CC1	0.7	4.2	-2.1	-0.3	46.0*	2.2
CCCN(CC(=O)Nc1ccccc1OC)C(=O)c1cccc(S(=O)(=O)NCc2ccccc2)c1	-1.5	-1.4	3.1	-5.4	16.8	-0.3
COc1ccc(COC(=O)NNC(=O)c2ccccc2Cl)cc1	-0.4	-1.6	0.5	3.8	0.4	52.4*
CC(C)Cn1c(N)c(C(=O)CSc2nc3ncc(Cl)cc3[nH]2)c(=O)n(C)c1=O	-4.6	-3.5	-0.1	-13.2	16.5	-0.1
O=C(NCC1CCCO1)C1CCCN(S(=O)(=O)c2ccc(F)cc2)C1 (configuration not stated)	-5.5	0.3	0.0	5.1	3.0	-1.6
Clc1ccc(N/N=C/c2cccnc2)cc1	-4.0	-4.8	/	-0.3	8.9	16.7*
CCOC(=O)CN(C#N)c1nc(N(C)C)nc(N(C)C)n1	-2.2	-1.1	/	1.6	-8.7	53.5*
O=C(CSc1nnc(SCc2ccc(Cl)cc2)s1)NN=Cc1ccc(C(=O)O)cc1	/	/	2.9	/	/	/
Clc1ccccc1C=NN1CCN(Cc2ccccc2)CC1	/	/	0.2	/	/	/
Cc1c(C(=O)O)oc2ccc(S(=O)(=O)NCCC3=CCCCC3)cc12	-1.6	-0.8	4.6	36.6*	-1.6	0.9
COCCOC(=O)c1c(N)n(CCCN2CCOCC2)c2nc3ccccc3nc12	-5.0	2.0	i	7.0	10.2	1.3
COc1cccc(-c2cc(C(F)(F)F)n3nc(N)nc3n2)c1	1.0	2.7	-54.8	-1.7	-44.3	0.4
COCCNC(=O)C(=O)Nc1cc2c3c(c1)C(C)C(=O)N3CCC2 (configuration not stated)	0.8	1.5	2.3	4.1	-7.6	17.6*
C=C(C)C1CC=C(C)C(=NNC(=O)c2cccc([N+](=O)[O-])c2)C1 (configuration not stated)	/	/	4.9	/	/	/
N#CCOc1nc(N2CCOCC2)nc(N2CCOCC2)n1	-1.0	0.8	0.1	-1.2	-3.8	1.1
CCOc1ccccc1NC(=O)COC(=O)C(CC(C)C)N1C(=O)C2CC=CCC2C1=O (configuration not stated)	-2.5	2.2	3.5	-4.9	10.6	-2.5
COc1ccc(/C=C2\SC(N)=NC2=O)cc1	/	/	2.6	/	-12.6	/
CCSc1nnc(NC(=O)CSc2nc(CC)nc3c2c(=O)n(C)c(=O)n3C)s1	0.3	3.1	-0.9	36.1*	16.3	0.8
COc1cc(C(=O)NC2=NCCS2)ccc1OCc1c(C)noc1C	1.0	1.4	-1.2	3.4	-0.5	37.2*
CC(C)C[C@H](NC(=O)N1CC(=O)Nc2ccccc21)C(=O)N[C@H](Cc1c[nH]c2ccccc12)C(=O)O	-1.3	-0.5	2.8	1.1	5.2	37.9*
O=C(Cn1cc(C(F)(F)F)ccc1=O)NN=Cc1ccccc1	/	/	1.4	/	/	/
Cc1c(/C(O)=C2/C(=O)C(=O)N(CCN3CCOCC3)C2c2cccnc2)cnn1-c1ccccc1 (configuration not stated)	-3.2	2.6	21.9*	-2.2	-7.7	1.6
COc1cccc(/C=C/c2[nH]c(=O)[nH]c(=O)c2[N+](=O)[O-])c1O	3.9	-1.0	8.6	36.1*	-1.5	-2.0
